Screening results: PubChem, several laboratories
Sampled rows, rich in hits. Any-hit rate of the full collection: about 29%.
CYP2C19 inhib: inhibitors of human CYP2C19 | CYP2C19 Supersomes, luciferin-H EGE luminescence, 30 min | inhibition, % at 5 µM | 96,000 tested, 21% active;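 active means CYP2C19 inhibition above a set limit at 5 µM in the primary screen, cut at about 50% in these data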;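 further: plate controls were negative control wells for no effect and 2.5 mM tranylcypromine positive control for full effect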
CYP2C19 act: increases human CYP2C19 enzyme activity | P33261 | recombinant CYP2C19, luciferin-H EGE luminescence; active compounds read high; 0 = fully inhibited enzyme, 1 = untreated enzyme | activation factor at 5 µM | AID 1025 | 96,000 tested, under 10 active;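 active means activation factor of at least 2 at 5 µM in the primary screen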;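 further: 0 = wells with 2.5 mM tranylcypromine and 1 = vehicle-only wells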
E coli WT exp: growth inhibitors of E. coli BW25113 wild type; growth inhibition, % at 100 µM; OD600 absorbance; AID 710; 98,000 tested, 0.15% active;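 active means growth inhibition above about 50% at one test dose, limit read from the data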;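 further: growth measured after 20 h incubation at 37 °C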
CYP2C9 inh: inhibitors of human CYP2C9; CYP2C9 Supersomes, luciferin-H conversion, luminescence; P11712; inhibition, % at 5 µM; 96,000 tested, 20% active; AID 777;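 active means blocking of liver enzyme CYP2C9 beyond about 50% at 5 µM, limit read from the data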
Target sequence (P11712 whole entry, looked up): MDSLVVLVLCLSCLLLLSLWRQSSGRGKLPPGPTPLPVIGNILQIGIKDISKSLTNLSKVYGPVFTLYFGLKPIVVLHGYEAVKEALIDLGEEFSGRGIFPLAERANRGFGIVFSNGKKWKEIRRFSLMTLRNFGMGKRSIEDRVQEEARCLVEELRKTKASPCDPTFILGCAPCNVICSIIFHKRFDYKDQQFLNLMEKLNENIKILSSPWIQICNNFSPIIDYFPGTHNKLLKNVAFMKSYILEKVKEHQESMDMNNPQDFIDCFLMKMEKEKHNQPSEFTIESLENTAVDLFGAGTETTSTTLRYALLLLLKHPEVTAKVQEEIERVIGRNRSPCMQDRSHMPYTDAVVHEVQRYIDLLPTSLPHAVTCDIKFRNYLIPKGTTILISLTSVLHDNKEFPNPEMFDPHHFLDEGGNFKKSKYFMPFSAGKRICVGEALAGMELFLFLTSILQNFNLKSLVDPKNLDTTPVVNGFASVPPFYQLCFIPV
CYP2C9 act: increases human cytochrome P450 2C9 activity; P11712; recombinant CYP2C9, luciferin-H conversion, luminescence; active compounds read high; factor 1 = untreated enzyme, 0 = blocked; activation factor at 5 µM; 96,000 tested, 1.4% active;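 active means activation factor of 2 or more for CYP2C9 at a 5 µM dose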;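 further: 0 = sulfaphenazole-blocked wells and 1 = vehicle-only wells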
Ecoli tolC: growth inhibitors of E. coli BW25113 tolC mutant. OD615. growth inhibition, % at 10 µM (by protocol). 65,000 tested, 2.2% active. AID 573;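 active means growth inhibition at or above a cutoff equal to the mean over every tested compound plus 3 SD, cut at about 60% in these data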;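 further: growth measured after 20 h incubation at 37 °C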
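Material: E. coli BW25113 ΔtolC::kan, tolC deletion mutant strain. Measure: percent growth inhibition. Schedule: 37 °C, 20 h exposure. Doses: single-point testing at 10 µM. Signal: A615 absorbance measurement. Buffer or medium: kanamycin-containing LB broth (50 µg/mL).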
* hit, by the source's call; / = not tested or not shown.

SMILES	CYP2C19 inhib	CYP2C19 act	E coli WT exp	CYP2C9 inh	CYP2C9 act	Ecoli tolC
Cc1ccc(C(=O)C(C)OC(=O)C2CC(=O)N(C3CCCCC3)C2)cc1 (stereo not given)	0	1	7	13	0.9	3
COc1ccc(CC(=O)OC(C)CN2CCCC2)cc1 (stereo not given)	8	0.9	7	7	0.9	-14
c1ccc(Cn2c(CSc3nnnn3-c3ccccc3)nc3ccccc32)cc1	2	1	-10	2	1	7
O=C1CCCC2=C1C(c1cccs1)n1nc(SCc3ccccc3F)nc1N2 (stereo not given)	/	/	-10	/	/	28
Cc1noc(C)c1CSc1nnc2n(-c3ccccc3)c(=O)c3ccccc3n12	/	/	/	/	/	-8
COc1ccc(NC(=O)C2CCCN(S(=O)(=O)c3c(C)n[nH]c3C)C2)c(OC)c1 (stereo not given)	52*	0.5	-1	30	0.7	-9
CCCNc1nc(Nc2ccc(C)cc2)nc(N2CCCC2)n1	-4	1	2	22	0.8	/
C1=CC2CC1CC2CN1CCN(c2ccccc2)CC1 (stereo not given)	66*	0.3	3	20	0.8	-14
COc1ccc(C2/C(=C(/O)c3ccc(Cl)cc3)C(=O)C(=O)N2CCN2CCOCC2)c(OC)c1 (stereo not given)	-8	1.1	2	16	0.8	-4
Cc1nn(C)c(Oc2cccc(Cl)c2)c1C(=O)Nc1ccc(F)cc1	40	0.6	-5	10	0.9	/
Cc1ccc2c(c1)N(C(=O)NC1CCCCC1)C(C)(C)CC2C (stereo not given)	72*	0.3	8	33	0.7	/
CN(C)c1ccc(C2N(c3cccc(Cl)c3)C(=O)C3CCCN32)cc1 (stereo not given)	/	/	/	/	/	-6
COc1cc(C)c(Br)cc1S(=O)(=O)N1CCCC1	96*	0	-2	-178	2.8*	22
O=C1N=C2SCCN2/C1=C\c1ccccc1Cl	-8	1.1	2	-2	1	/
CN1CCN(C(=O)c2ccc3c(=O)n(Cc4ccc(Cl)cc4)c(=S)[nH]c3c2)CC1	15	0.9	-6	22	0.8	1
COc1cc(NC(=O)c2ncn[nH]2)cc(OC)c1OC	/	/	/	/	/	10
COc1ccc(Cc2nc(C(=O)Nc3ccc(F)cc3)cs2)cc1	89*	0.1	-9	87*	0.1	/
COc1ccccc1OCCSc1nnnn1-c1ccc(C)cc1	99*	0	4	23	0.8	65*
CCOc1ccc2nc(SCc3ccccc3C#N)sc2c1	51*	0.5	-9	-147	2.5*	/
Cc1c(Cl)c([N+](=O)[O-])nn1Cc1ccc(C(=O)N/N=C\c2cccc(Br)c2)o1	68*	0.3	-8	64*	0.4	/
O=C(Nc1cccc(C(F)(F)F)c1)NC1CCCCC1	10	0.9	5	-15	1.2	/
CCC(CC)C(=O)N1c2ccc(F)cc2CCC1C (stereo not given)	43	0.6	7	74*	0.3	12
COc1ccccc1NS(=O)(=O)c1ccc(NC(C)=O)cc1	93*	0.1	-6	-73	1.7	-23
CCC(=O)OC1=C2C(=Nc3c(c(=O)n(C)c(=O)n3C)C2c2ccccc2)c2ccccc21 (stereo not given)	/	/	/	/	/	12
N#Cc1c(N)n(CCc2ccc(F)cc2)c2nc3ccccc3nc12	99*	0	-5	80*	0.2	/
N#CC1=C(N)C(C#N)(C#N)C(c2cccnc2)C2CCCC=C12 (stereo not given)	11	0.9	9	30	0.7	2
CCC(=O)NCCc1nc2cc(NC(=O)c3ccc(OC)cc3)ccc2n1C	18	0.8	3	33	0.7	/
Cc1ccccc1NC(=O)C1CC(=O)N(c2ccc3c4c(cccc24)CC3)C1 (stereo not given)	10	0.9	-2	55*	0.4	/
COC(=O)c1cc(NC2c3ncccc3C(=O)N2Cc2ccccc2)cc(C(=O)OC)c1 (stereo not given)	96*	0	-3	67*	0.3	-6
